Tb MetRS inh – Trypanosoma brucei MetRS inhibition. purified T. brucei MetRS, ATP depletion, Kinase-Glo luminescence. actives 0.4% (n = 360,000). AID 624268. inhibition, % at 11.9 µM;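 active = inhibition above a per-plate cutoff of the control wells' mean inhibition plus 3 SD, cut at about 5.5% in these data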;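 also: 0% = DMSO wells median and 100% = median of wells with control inhibitor compound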
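Test system – parasite MetRS enzyme · Reagent – substrates ATP, L-methionine and bulk Escherichia coli tRNA · Doses – 11.9 µM compound single dose, 0.9% DMSO · Times – 15 min enzyme-compound preincubation, 2 h reaction, 10 min detection, 25 °C · Signal – Kinase-Glo luminescence, ATP depletion format · Controls – DMSO-only wells as low control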
PKA-R1A activ – activates the PKA-R1A holoenzyme complex; P00514+P68181; actives 0.083% (n = 340,000); activation, % at 11.4 µM; PKA-R1A dissociation, Cy5-IP20 fluorescence polarization; scaled: DMSO 0%, 113 µM cGMP 100%;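 active = percent activation above the mean of all tested compounds plus 3 SD, cut at about 19% in these data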;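 also: higher means more PKAc released from R1A so a rise in polarization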
Cardio protect – protects H9c2 cardiomyocytes from peroxide injury; actives 0.63% (n = 360,000); H2O2 injury protection, ATPLite, 2 h; protection from H2O2 cell death, % at 20 µM; AID 588492;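 active = compounds giving at least 50% protection of heart cells from peroxide-induced death in the single-dose screen, raw or plate-pattern-corrected value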;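 also: 0% = DMSO wells with peroxide and 100% = DMSO wells without peroxide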
Rin1-Abl PPI inh – blocks binding of human Rin1 to Abl; P00519+Q13671; TR-FRET Rin1/Abl binding, biochemical; inhibition, % at 7.35 µM; actives 0.4% (n = 360,000); AID 588664; in the data active = inhibition above about 5%, passing the limit was not always enough
PKA-R2B activ – activates the human PKA-R2B holoenzyme complex | P22694+P31323 | PKA-R2B holoenzyme dissociation, Cy5-IP20 fluorescence polarization; R2B truncated from residue 108, S112A mutant; 0% DMSO only, 100% 113 µM cGMP | activation, % at 11.4 µM | actives 0.079% (n = 340,000);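 active = activation above a cutoff set at the mean over all compounds plus 3 SD, cut at about 18% in these data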;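 also: higher means more holoenzyme dissociation and a rise in polarization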
Rin1 Abl conf – Rin1-Abl interaction inhibition confirmation | shares compounds with Rin1-Abl PPI inh | TR-FRET Rin1-Abl binding, purified proteins | inhibition, % at 7.35 µM | actives 49% (n = 1,300)
GFP quench – GFP fluorescence interference artifact. shares compounds with Rin1-Abl PPI inh. inhibitors/quenchers counterscreen. inhibition, % at 6.75 µM. actives 8.5% (n = 1,300). AID 602125;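 also: ABL1-eGFP fusion protein alone without its partner RIN1-SBP; 0% = protein with vehicle and 100% = wells lacking protein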
GFP quench DR – GFP fluorescence interference dose response; shares compounds with Rin1-Abl PPI inh; GFP fluorescence interference/quenching counterscreen; IC50, µM; 230 tested, under 10 active; AID 602182; call rule not given here;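 also: ABL1-eGFP fusion protein alone without its RIN1 binding partner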
Starred values were filed as active, the others as inactive. This is a sample that favours compounds with a hit; in the whole collection about 1.5% have one here. Rule as the data show it, unless noted: active = inhibition above about 6.5%; inactive = the rest.

Screening CCN(CC)S(=O)(=O)c1cc(C(=O)N=c2sccn2C)ccc1OC returned Tb MetRS inh 0, PKA-R1A activ -9, Cardio protect 8, Rin1-Abl PPI inh 4 and PKA-R2B activ 4.
Screening Cc1ncc(CN2CCCC(C(=O)Nc3ccc(-c4cscn4)cc3)C2)cn1 (stereo unspecified) returned Tb MetRS inh -1, PKA-R1A activ -13, Cardio protect 5, Rin1-Abl PPI inh 5 and PKA-R2B activ 2.
Screening CN1CCN(c2ccc(CNC(=O)C3Cc4c(-c5ccc6c(c5)OCO6)ccnc4O3)cc2)CC1 (stereo unspecified) returned Tb MetRS inh 0, Cardio protect -2, Rin1-Abl PPI inh 15*, Rin1 Abl conf 14* and GFP quench -2.
OCCN1CCN(c2cnc(-c3ccsc3)cn2)CC1 was read as Tb MetRS inh 0, Cardio protect 2, Rin1-Abl PPI inh 6.3*, Rin1 Abl conf -4 and GFP quench 1.
CCOC(=O)N1CCN(S(=O)(=O)c2c(C)nc3scc(C)n3c2=O)CC1 was read as Tb MetRS inh 0, PKA-R1A activ -3, Cardio protect 6, Rin1-Abl PPI inh 1 and PKA-R2B activ 8.
Screening Cc1nc(CN2CCCCC2)cc(=O)[nH]1 returned Tb MetRS inh -1, PKA-R1A activ -2, Cardio protect -10, Rin1-Abl PPI inh 9.8*, PKA-R2B activ -10, Rin1 Abl conf 1 and GFP quench -3.
Screening CCCOc1ccc(/C=C/C(=O)N2CCN(C(=O)c3ccco3)CC2)cc1OC returned Tb MetRS inh 0, PKA-R1A activ 11, Cardio protect 10, Rin1-Abl PPI inh 15*, PKA-R2B activ -7, Rin1 Abl conf 17*, GFP quench -1 and GFP quench DR >68.
Oc1[nH]c2ccccc2c1C1=NCCCCC1 was read as Tb MetRS inh -1, PKA-R1A activ 4, Cardio protect -9, Rin1-Abl PPI inh -1 and PKA-R2B activ 7.
For CC(=O)Nc1cccc(NC(=O)C(=O)c2cn(CC(=O)N3CCCC3)c3ccccc23)c1 the results were Tb MetRS inh 0, PKA-R1A activ -3, Cardio protect 2, Rin1-Abl PPI inh 0 and PKA-R2B activ 1.
Screening CCCCC(=O)Nc1ccc(C(=O)N2CCCC(C(=O)OCC)C2)cc1 (stereo unspecified) returned Tb MetRS inh 0, PKA-R1A activ 1, Cardio protect 2, Rin1-Abl PPI inh 7.3*, PKA-R2B activ 1, Rin1 Abl conf 2 and GFP quench 1.
For COc1cc2c(cc1OC)CN(CC(=O)Nc1cccc(C)c1)CC2 the results were Tb MetRS inh -1, PKA-R1A activ -12, Cardio protect -4, Rin1-Abl PPI inh 6.5*, PKA-R2B activ -4, Rin1 Abl conf 2 and GFP quench 0.
`O=C(CCCCC(=O)Nc1ccc(F)cc1)Nc1ccc(F)cc1` gave Tb MetRS inh 0, PKA-R1A activ 11, Cardio protect -3, Rin1-Abl PPI inh -2 and PKA-R2B activ 6.
Cc1ccc(NC(=O)CN2C(=O)C3C4C=CC(C4)C3C2=O)cc1 (stereo unspecified) was read as Tb MetRS inh -1, PKA-R1A activ -4, Cardio protect 3, Rin1-Abl PPI inh 6.3*, PKA-R2B activ -12, Rin1 Abl conf -2 and GFP quench 1.
For O=C(Nc1ccc(S(=O)(=O)N2CCCCC2)cc1)c1ccccc1Cl the results were Tb MetRS inh -1, PKA-R1A activ -1, Cardio protect -3, Rin1-Abl PPI inh 2 and PKA-R2B activ -2.
